A short description of data set [1]: Chemical stability in solid state. The data set is classed as physicochemical.
Data set [2] can be described thus: Chemical stability in DMSO. It is filed as physicochemical.
Data set [3] can be described thus: Chemical stability in chloroform. It is filed as physicochemical.
The nature of data set [4]: Chemical stability in methanol. It is filed as physicochemical.
Data set [5] has as its system MDCK. Nature of the data set: Cytotoxicity against HGF-stimulated […] MDCK cells at biologically active concentration. It is filed as cell-based.
The test system of data set [6] is MDCK. Nature of the data set: Cytotoxicity against HGF-stimulated […] MDCK cells at 50 to 100 fold higher biologically active concentration. The data set is classed as cell-based.
Data set [7] concerns HepG2. Nature of the data set: Cytotoxicity against serum-starved human HepG2 cells assessed as reduction of cell survival after 48 hrs by Cell Titer-Glo luminescent assay. It is filed as functional, cell-based. (ATP-based viability assays read luminescence as a measure of living cells.)
In data set [8] the test system is GTL 16. Briefly: Cytotoxicity against serum-starved human GTL16 cells assessed as reduction of cell survival after 48 hrs by Cell Titer-Glo luminescent assay. The data set is classed as functional, cell-based.
The subject of data set [9] is BT-474. Briefly: Cytotoxicity against serum-starved human BT474 cells assessed as reduction of cell survival at 10 to 30 uM after 48 hrs by Cell Titer-Glo luminescent assay. The data set is classed as functional, cell-based. The method, boiled down: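 Cells were held in serum-free medium for 24 h, then exposed to compound for 48 h. Viability was read by CellTiter-Glo luminescence, and data come from three independent experiments run in duplicate. BT474 was routinely maintained in RPMI with 4 mM L-glutamine, 10% FBS and penicillin/streptomycin at 37 °C under 5% CO2.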

The test system of data set [10] is MCF7. Nature of the data set: Cytotoxicity against serum-starved human MCF7 cells over-expressing ErbB2 cells assessed as reduction of cell survival at 10 to 30 uM after 48 hrs by Cell Titer-Glo luminescent assay. The data set is classed as functional, cell-based.
In data set [11] the test system is HepG2. Briefly: Cytotoxicity against serum-starved human HepG2 cells at 2 uM after 48 hrs by Cell Titer-Glo luminescent assay. It is filed as functional, cell-based.
Data set [12] relates to GTL 16. Nature of the data set: Cytotoxicity against serum-starved human GTL16 cells at 2 uM after 48 hrs by Cell Titer-Glo luminescent assay. The data set is classed as functional, cell-based.
The test system of data set [13] is MCF7. Nature of the data set: Cytotoxicity against serum-starved human MCF7 cells over-expressing ErbB2 cells at 2 uM after 48 hrs by Cell Titer-Glo luminescent assay. The data set is classed as functional, cell-based.
For data set [14], the system named is BT-474. Briefly: Cytotoxicity against serum-starved human BT474 cells at 2 uM after 48 hrs by Cell Titer-Glo luminescent assay. It is filed as functional, cell-based.
Data set [15] addresses Hepatocyte growth factor receptor (Homo sapiens) (UniProt P08581). Nature of the data set: Inhibition of Met-mediated scattering in HGF-stimulated […] MDCK cells pre-incubated overnight prior to HGF stimulation for 24 hrs measured after 24 to 48 hrs. It is filed as cell-based.
The subject of data set [16] is BT-474. Briefly: Cytotoxicity against serum-starved human BT474 cells at 10 uM after 48 hrs by Cell Titer-Glo luminescent assay. The data set is classed as functional, cell-based.
In data set [17] the test system is MCF7. Briefly: Cytotoxicity against serum-starved human MCF7 cells over-expressing ErbB2 cells at 10 uM after 48 hrs by Cell Titer-Glo luminescent assay. It is filed as functional, cell-based.
For data set [18], the target named is Hepatocyte growth factor receptor (Homo sapiens) (UniProt P08581). Briefly: Inhibition of Met-mediated scattering in HGF-stimulated […] MDCK cells at 10 uM pre-incubated overnight prior to HGF stimulation for 24 hrs measured after 24 to 48 hrs. The data set is classed as cell-based. In a few lines:
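MDCK cells in DMEM with 2% FBS, 1000 cells/well, settled overnight; compounds 0.1–100 µM overnight at 37 °C, then HGF 20 ng/ml for 24 h; further 24–48 h; PBS wash, 4% PFA fix; scattered cells counted in 30 colonies; IC50 = 50% inhibition of scattering.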

Active and inactive are the calls of the source. No cut-off for these calls is given here.

For 20 molecules, Stability, Activity and inhibition results are on record in ChEMBL document CHEMBL1926663, “Identification of new aminoacid amides containing the imidazo[2,1-b]benzothiazol-2-ylphenyl moiety as inhibitors of tumorigenesis by oncogenic Met signaling” (Eur J Med Chem, 2012).

In the case of `O=C(Cc1cc(F)cc(F)c1)N[C@@H](Cc1ccccc1)C(=O)Nc1ccc(-c2cn3c(n2)sc2ccccc23)cc1`, the Stability result in [1], in [2], in data set [3] and in [4] was “Stable” throughout. Also, the Activity entry in the data set with MDCK [5] was “Non-toxic”; in the data set with MDCK [6], “Toxic”; in the data set with HepG2 [7] it was “Dose-dependent effect”; in the data set with GTL 16 [8] it was “Dose-dependent effect”. Further, the result in the data set with BT-474 [9] and in the data set on MCF7 [10] was inactive.
Take `Cc1ccc(C[C@H](NC(=O)Cc2cc(C)cc(C)c2)C(=O)Nc2ccc(-c3cn4c(n3)sc3ccccc34)cc2)cc1`: the Stability result in [1], in data set [2], in [3] and in data set [4] was “Stable” each time.
Regarding `Cc1[nH]c(/C=C2\C(=O)Nc3ccc(S(=O)(=O)N(C)c4cccc(Cl)c4)cc32)c(C)c1C(=O)N1CCN(C)CC1`, the outcome with HepG2 [11] and with GTL 16 [12] was Active. The result in the data set with MCF7 [13] and in the data set with BT-474 [14] was inactive.
For `O=C(Cc1cc(C(F)(F)F)cc(C(F)(F)F)c1)N[C@H](Cc1ccccc1)C(=O)Nc1ccc(-c2cn3c(n2)sc2ccccc23)cc1`, the Stability result in [1], in [2], in data set [3] and in data set [4] was “Stable” in each case. Further, the Activity entry in the data set with MDCK [5] is “Non-toxic”; with MDCK [6], “Toxic”; with HepG2 [7], “Dose-dependent effect”; in the data set with GTL 16 [8] it was “Dose-dependent effect”. Also, the result with BT-474 [9] and with MCF7 [10] was inactive.
Consider `O=C(Cc1cc(F)cc(F)c1)NCCC(=O)Nc1ccc(-c2cn3c4c(sc3n2)CN(Cc2ccccc2)CC4)cc1`, for which the Stability entry in data set [1], in data set [2], in data set [3] and in data set [4] was “Stable” throughout.
Regarding `O=C(Cc1cc(F)cc(F)c1)N[C@@H](CS)C(=O)Nc1ccc(-c2cn3c4c(sc3n2)CN(Cc2ccccc2)CC4)cc1`, the Stability entry in data set [1], in data set [2], in [3] and in data set [4] was “Stable” each time.
With `Cc1cc(C)cc(CC(=O)N[C@H](Cc2ccccc2)C(=O)Nc2ccc(-c3cn4c(n3)sc3ccccc34)cc2)c1`, the Stability entry in data set [1], in data set [2], in data set [3] and in data set [4] was “Stable” throughout. For the same molecule, the figures for the Activity result in the data set with MDCK [5] and in the data set on MDCK [6] were “Non-toxic” and “Toxic”, respectively.
Turning to `Cc1cc(C)cc(CC(=O)N[C@@H](Cc2ccccc2)C(=O)Nc2ccc(-c3cn4c5c(sc4n3)CCCC5)cc2)c1`, the Stability entry in [1], in data set [2], in data set [3] and in [4] was “Stable” in each case.
In the case of `O=C(Cc1cc(F)cc(F)c1)NCCC(=O)Nc1ccc(-c2cn3c4c(sc3n2)CCN(Cc2ccccc2)C4)cc1`, the Stability result in data set [1], in data set [2], in data set [3] and in data set [4] was “Stable” throughout.
As usually defined, the inhibition is how much of the control response was suppressed. `Cc1cc(C)cc(CC(=O)NCC(=O)Nc2ccc(-c3cn4c(n3)sc3ccccc34)cc2)c1`: the Stability entry in data set [1], in data set [2], in data set [3] and in [4] was “Stable” each time. Besides, the inhibition entry in [15] was “inactive”.
With `Cc1cc(C)cc(CC(=O)N[C@H](Cc2ccccc2)C(=O)Nc2ccc(-c3cn4c5c(sc4n3)CN(Cc3ccccc3)CC5)cc2)c1`, the Stability entry in [1], in [2], in data set [3] and in [4] was “Stable” each time.
For the molecule `Cc1cc(C)cc(CC(=O)N[C@@H](Cc2ccccc2)C(=O)Nc2ccc(-c3cn4c5c(sc4n3)CN(Cc3ccccc3)CC5)cc2)c1`, the Stability result in [1], in data set [2], in [3] and in [4] was “Stable” in each case.
Consider `C[C@H](NC(=O)Cc1cc(F)cc(F)c1)C(=O)Nc1ccc(-c2cn3c4c(sc3n2)CCN(Cc2ccccc2)C4)cc1`, for which the Stability entry in data set [1], in data set [2], in data set [3] and in data set [4] was “Stable” in each case.
As for `Cc1cc(C)cc(CC(=O)N[C@@H](Cc2ccccc2)C(=O)Nc2ccc(-c3cn4c(n3)sc3ccccc34)cc2)c1`, the Stability entry in data set [1], in [2], in data set [3] and in data set [4] was “Stable” each time. In addition, the Activity result was “Non-toxic” in the data set with MDCK [5], “Toxic” with MDCK [6], “Dose-dependent effect” in the data set on HepG2 [7] and “Dose-dependent effect” in the data set on GTL 16 [8]. The result in the data set with BT-474 [9] and with MCF7 [10] was inactive.
On to `COc1cc2ncnc(Nc3ccc(F)c(Cl)c3)c2cc1OCCCN1CCOCC1`, for which the outcome in the data set on BT-474 [16] and in the data set with MCF7 [17] was Active.
Consider `Cc1ccc(CC(=O)N[C@@H](Cc2ccccc2)C(=O)Nc2ccc(-c3cn4c(n3)sc3ccccc34)cc2)cc1`, for which the Stability result in data set [1], in data set [2], in data set [3] and in data set [4] was “Stable” each time. Further, in data set [18], the inhibition was determined as 30%. Moreover, the Activity entry with MDCK [5] is “Non-toxic”; in the data set on MDCK [6], “Toxic”.
In the case of `Cc1ccc(C[C@H](NC(=O)Cc2cc(C(F)(F)F)cc(C(F)(F)F)c2)C(=O)Nc2ccc(-c3cn4c(n3)sc3ccccc34)cc2)cc1`, the Stability entry in data set [1], in data set [2], in data set [3] and in [4] was “Stable” in each case.
As to `C[C@@H](NC(=O)Cc1cc(F)cc(F)c1)C(=O)Nc1ccc(-c2cn3c4c(sc3n2)CCN(Cc2ccccc2)C4)cc1`, the Stability result in data set [1], in data set [2], in data set [3] and in data set [4] was “Stable” each time.
As to `Cc1cc(C)cc(CC(=O)N[C@@H](Cc2ccc(O)cc2)C(=O)Nc2ccc(-c3cn4c(n3)sc3ccccc34)cc2)c1`, the Stability result in [1], in data set [2], in [3] and in data set [4] was “Stable” in each case.
In the case of `O=C(Cc1cc(C(F)(F)F)cc(C(F)(F)F)c1)N[C@@H](Cc1ccccc1)C(=O)Nc1ccc(-c2cn3c(n2)sc2cc(Br)ccc23)cc1`, the Stability entry in data set [1], in data set [2], in [3] and in [4] was “Stable” each time. Besides, the figures for the Activity result in the data set on MDCK [5] and with MDCK [6] were “Non-toxic” and “Toxic”, respectively.
